# ChEMBL document CHEMBL1143889, “N-Phenyl and N-phenylalkyl-maleimides acting against Candida spp.: time-to-kill, stability, interaction with maleamic acids” (2008)
# Activity calls are given as the source filed them. No cut-off for these calls is given here.
# Columns and labels:
# [1] = test system: Candida tropicalis; test: Antifungal activity against Candida tropicalis C 137-1997 after 48 hrs by CLSI M27-A2 method; format: functional
# Summary of the method: (§1)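 Broth microdilution per CLSI M27-A2 in RPMI-1640, with twofold dilutions giving final 250–0.98 µg/mL. The inoculum was modified to 1–5 × 10⁴ CFU/mL instead of 1–5 × 10³, with ketoconazole and amphotericin B as positive controls. MIC was the lowest concentration giving total growth inhibition, read visually. Strains were grown on Sabouraud-chloramphenicol agar for 24 h at 37 °C.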
# [2] = test system: Candida albicans; test: Antifungal activity against Candida albicans ATCC 10231 pre-incubated for 2 days analysed after 24 hrs by CLSI M27-A2 method; format: functional
# Summary of the method: (§2)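 Twofold maleimide dilutions (1000–0.98 µg/mL) in complete M27-A2 medium without inoculum were held at 37 °C, with one plate row filled on each of 7 consecutive days to give 0–7 days of pre-incubation. All wells were then inoculated with C. albicans ATCC 10231 at 1–5 × 10⁴ CFU/mL and incubated for 24 h at 37 °C. MIC was read per row, in duplicate.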
# [3] = test system: Candida albicans; test: Antifungal activity against Candida albicans ATCC 10231 pre-incubated for 6 days analysed after 24 hrs by CLSI M27-A2 method; format: functional; summary of the method: as §2
# [4] = test system: Candida albicans; test: Antifungal activity against Candida albicans C 127-2000 after 48 hrs by CLSI M27-A2 method; format: functional; summary of the method: as §1
# [5] = test system: Pichia kudriavzevii; test: Antifungal activity against Candida krusei C 117-2000 after 48 hrs by CLSI M27-A2 method; format: functional; summary of the method: as §1
# [6] = test system: Candida albicans; test: Antifungal activity against Candida albicans ATCC 10231 within 90 mins by time-to-kill study; format: functional, organism-based
# Summary of the method: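 C. albicans ATCC 10231 (2–2.5 × 10⁴ CFU/mL) in 5 mL RPMI-1640 was exposed to 1× MFC of compound at 37 °C with agitation. 10 µL samples taken at 0, 30, 60, 90 and 120 min, and at 4, 8, 12 and 24 h, were plated on drug-free SDA and colonies counted after 24–48 h at 37 °C. Run in duplicate.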
# [7] = test system: Candida albicans; test: Antifungal activity against Candida albicans ATCC 10231 after 24 hrs by CLSI M27-A2 method; format: functional; conditions: ATCC 10231, 24 h; summary of the method: as §1
# [8] = test system: Nakaseomyces glabratus; test: Antifungal activity against Candida glabrata C 115-2000 after 48 hrs by CLSI M27-A2 method; format: functional; summary of the method: as §1
# [9] = test system: Candida albicans; test: Antifungal activity against Candida albicans ATCC 10231 pre-incubated for 4 days analysed after 24 hrs by CLSI M27-A2 method; format: functional; summary of the method: as §2
# [10] = test system: Candida albicans; test: Antifungal activity against Candida albicans ATCC 10231 pre-incubated for 5 days analysed after 24 hrs by CLSI M27-A2 method; format: functional; summary of the method: as §2
# [11] = test system: Candida albicans; test: Antifungal activity against Candida albicans C 125-2000 after 48 hrs by CLSI M27-A2 method; format: functional; summary of the method: as §1
# [12] = test system: Candida albicans; test: Antifungal activity against Candida albicans C 128-2000 after 48 hrs by CLSI M27-A2 method; format: functional; summary of the method: as §1
# [13] = test system: Candida albicans; test: Antifungal activity against Candida albicans C 126-2000 after 48 hrs by CLSI M27-A2 method; format: functional; summary of the method: as §1
# [14] = test system: Candida parapsilosis; test: Antifungal activity against Candida parapsilosis C 124-2000 after 48 hrs by CLSI M27-A2 method; format: functional; conditions: Lodderomyces parapsilosis; summary of the method: as §1
# [15] = test system: Clavispora lusitaniae; test: Antifungal activity against Candida lusitaniae C 131-2000 after 48 hrs by CLSI M27-A2 method; format: functional; summary of the method: as §1
# [16] = test system: Candida albicans; test: Antifungal activity against Candida albicans C 129-2000 after 48 hrs by CLSI M27-A2 method; format: functional; summary of the method: as §1
# [17] = test system: Torulaspora delbrueckii; test: Antifungal activity against Candida coliculosa C 122-2000 after 48 hrs by CLSI M27-A2 method; format: functional; summary of the method: as §1
# [18] = test system: Kluyveromyces marxianus; test: Antifungal activity against Candida kefyr C 123-2000 after 48 hrs by CLSI M27-A2 method; format: functional; summary of the method: as §1
# [19] = test system: Candida albicans; test: Antifungal activity against Candida albicans ATCC 10231 pre-incubated for 1 day analysed after 24 hrs by CLSI M27-A2 method; format: functional; summary of the method: as §2
# [20] = test system: Candida albicans; test: Antifungal activity against Candida albicans ATCC 10231 after 48 hrs by CLSI M27-A2 method; format: functional; conditions: ATCC 10231, 48 h; summary of the method: as §1
# [21] = test system: Candida albicans; test: Antifungal activity against Candida albicans ATCC 10231 pre-incubated for 3 days analysed after 24 hrs by CLSI M27-A2 method; format: functional; summary of the method: as §2
# [22] = test system: Candida albicans; test: Antifungal activity against Candida albicans ATCC 10231 preincubated for 7 days analysed after 24 hrs by CLSI M27-A2 method; format: functional; summary of the method: as §2
# [23] = test system: Candida albicans; test: Antifungal activity against Candida albicans C 130-2000 after 48 hrs by CLSI M27-A2 method; format: functional; summary of the method: as §1
SMILES,MIC [1],MIC [2],MIC [3],MIC [4],MIC [5],MIC [8],MIC [11],MIC [12],MIC [13],MIC [14],MIC [15],MIC [16],MIC [17],MIC [18],MIC [20],MIC [23],MFC [1],MFC [4],MFC [5],Activity [6],further results
O=C1C=CC(=O)N1CCCc1ccccc1,15.8 µg/mL,3.9 µg/mL,125 µg/mL,1.95 µg/mL,3.9 µg/mL,1.95 µg/mL,0.97 µg/mL,3.9 µg/mL,0.97 µg/mL,3.9 µg/mL,1.95 µg/mL,1.95 µg/mL,3.9 µg/mL,15.8 µg/mL,3.9 µg/mL,0.97 µg/mL,32.2 µg/mL,3.9 µg/mL,7.8 µg/mL,Active,MIC [7]: 3.9 µg/mL; MFC [8]: 3.9 µg/mL; MIC [9]: 15.8 µg/mL; MIC [10]: 62.5 µg/mL; MFC [11]: 1.95 µg/mL; MFC [12]: 7.81 µg/mL; MFC [13]: 1.95 µg/mL; MFC [14]: 3.9 µg/mL; MFC [15]: 7.8 µg/mL; MFC [16]: 3.9 µg/mL; MFC [17]: 32.2 µg/mL; MFC [18]: 7.81 µg/mL; MIC [19]: 3.9 µg/mL; MFC [20]: 7.8 µg/mL; MIC [21]: 15.8 µg/mL; MIC [22]: 1000 µg/mL; MFC [23]: 1.95 µg/mL
O=C(O)/C=C\C(=O)NCCCc1ccccc1,> 250 µg/mL,,,> 250 µg/mL,> 250 µg/mL,> 250 µg/mL,> 250 µg/mL,> 250 µg/mL,> 250 µg/mL,> 250 µg/mL,> 250 µg/mL,> 250 µg/mL,> 250 µg/mL,> 250 µg/mL,> 250 µg/mL,> 250 µg/mL,,,,,
C[C@@H]1[C@H](O)[C@@H](C)/C=C/C=C/C=C/C=C/C=C/C=C/C=C/[C@H](O[C@@H]2O[C@H](C)[C@@H](O)[C@H](N)[C@@H]2O)C[C@@H]2O[C@](O)(C[C@@H](O)C[C@@H](O)[C@H](O)CC[C@@H](O)C[C@@H](O)CC(=O)O[C@H]1C)C[C@H](O)[C@H]2C(=O)O [AMPHOTERICIN B],0.12 µg/mL,,,0.78 µg/mL,0.39 µg/mL,0.39 µg/mL,0.78 µg/mL,1.56 µg/mL,1.56 µg/mL,0.78 µg/mL,0.39 µg/mL,0.78 µg/mL,0.39 µg/mL,0.78 µg/mL,1 µg/mL,0.39 µg/mL,,,,,
O=C(O)/C=C\C(=O)Nc1ccccc1,> 250 µg/mL,,,> 250 µg/mL,> 250 µg/mL,> 250 µg/mL,> 250 µg/mL,> 250 µg/mL,> 250 µg/mL,> 250 µg/mL,> 250 µg/mL,> 250 µg/mL,> 250 µg/mL,> 250 µg/mL,> 250 µg/mL,> 250 µg/mL,,,,,

# Second part, led by results:
MIC [1],MIC [2],MIC [3],MIC [4],MIC [5],MIC [8],MIC [11],MIC [12],MIC [13],MIC [14],MIC [15],MIC [16],MIC [17],MIC [18],MIC [20],MIC [23],SMILES,MFC [1],MFC [4],MFC [5],Activity [6],further results
15.8 µg/mL,7.8 µg/mL,250 µg/mL,1.95 µg/mL,3.9 µg/mL,1.95 µg/mL,0.97 µg/mL,1.95 µg/mL,0.97 µg/mL,1.95 µg/mL,1.95 µg/mL,1.95 µg/mL,1.95 µg/mL,3.9 µg/mL,3.9 µg/mL,0.97 µg/mL,O=C1C=CC(=O)N1Cc1ccccc1,32.2 µg/mL,3.9 µg/mL,3.9 µg/mL,Active,MIC [7]: 3.9 µg/mL; MFC [8]: 1.95 µg/mL; MIC [9]: 15.8 µg/mL; MIC [10]: 125 µg/mL; MFC [11]: 1.95 µg/mL; MFC [12]: 3.9 µg/mL; MFC [13]: 3.9 µg/mL; MFC [14]: 3.9 µg/mL; MFC [15]: 3.9 µg/mL; MFC [16]: 3.9 µg/mL; MFC [17]: 7.81 µg/mL; MFC [18]: 3.9 µg/mL; MIC [19]: 3.9 µg/mL; MFC [20]: 7.8 µg/mL; MIC [21]: 7.8 µg/mL; MIC [22]: 500 µg/mL; MFC [23]: 1.95 µg/mL
> 250 µg/mL,,,> 250 µg/mL,> 250 µg/mL,> 250 µg/mL,> 250 µg/mL,> 250 µg/mL,> 250 µg/mL,> 250 µg/mL,> 250 µg/mL,> 250 µg/mL,> 250 µg/mL,> 250 µg/mL,> 250 µg/mL,> 250 µg/mL,O=C(O)/C=C\C(=O)NCCCCc1ccccc1,,,,,
